The values that follow come from ChEMBL document CHEMBL1122206, “Use of adenine nucleotide derivatives to assess the potential of exo-active-site-directed reagents as species- or isozyme-specific enzyme inactivators. 5. Interactions of adenosine 5'-triphosphate derivatives with rat pyruvate kinases, Escherichia coli thymidine kinase, and yeast and rat …” (1982).

Test [1] is described as follows: Compound was tested for substrate constants with rat hexokinase. Maximal velocity Vmax was reported. In outline: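 Rat HK I and HK III came from liver extract of an adult male Sprague-Dawley rat and were separated by electrofocusing and dialysed; HK II was dialysed muscle extract. The coupled assay ran at 22 °C in 0.05 M Tris-HCl pH 7.6 with 6.6 mM MgCl2, 10 mM glucose, 0.93 mM NADP and G6P dehydrogenase, read at 340 nm. Constants came from linear double-reciprocal plots.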

The nature of test [2]: Substrate concentration for half maximal velocity was reported for yeast hexokinase. In outline: (§1)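 Coupled glucose-6-phosphate dehydrogenase/NADP assay: A340 rate at 22 °C in 0.05 M Tris-HCl pH 7.6 with 6.6 mM MgCl2, 10 mM α-D-glucose and 0.93 mM NADP, nucleotide varied. KM was taken from linear double-reciprocal plots. Rat HK I and III came from electrofocused, dialysed liver extract, HK II from dialysed muscle extract, and yeast HK was isoelectric-focused.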

For test [3], the target named is T1, Hexokinase-3 (Rattus norvegicus) (UniProt P27926).
T1 sequence (whole entry): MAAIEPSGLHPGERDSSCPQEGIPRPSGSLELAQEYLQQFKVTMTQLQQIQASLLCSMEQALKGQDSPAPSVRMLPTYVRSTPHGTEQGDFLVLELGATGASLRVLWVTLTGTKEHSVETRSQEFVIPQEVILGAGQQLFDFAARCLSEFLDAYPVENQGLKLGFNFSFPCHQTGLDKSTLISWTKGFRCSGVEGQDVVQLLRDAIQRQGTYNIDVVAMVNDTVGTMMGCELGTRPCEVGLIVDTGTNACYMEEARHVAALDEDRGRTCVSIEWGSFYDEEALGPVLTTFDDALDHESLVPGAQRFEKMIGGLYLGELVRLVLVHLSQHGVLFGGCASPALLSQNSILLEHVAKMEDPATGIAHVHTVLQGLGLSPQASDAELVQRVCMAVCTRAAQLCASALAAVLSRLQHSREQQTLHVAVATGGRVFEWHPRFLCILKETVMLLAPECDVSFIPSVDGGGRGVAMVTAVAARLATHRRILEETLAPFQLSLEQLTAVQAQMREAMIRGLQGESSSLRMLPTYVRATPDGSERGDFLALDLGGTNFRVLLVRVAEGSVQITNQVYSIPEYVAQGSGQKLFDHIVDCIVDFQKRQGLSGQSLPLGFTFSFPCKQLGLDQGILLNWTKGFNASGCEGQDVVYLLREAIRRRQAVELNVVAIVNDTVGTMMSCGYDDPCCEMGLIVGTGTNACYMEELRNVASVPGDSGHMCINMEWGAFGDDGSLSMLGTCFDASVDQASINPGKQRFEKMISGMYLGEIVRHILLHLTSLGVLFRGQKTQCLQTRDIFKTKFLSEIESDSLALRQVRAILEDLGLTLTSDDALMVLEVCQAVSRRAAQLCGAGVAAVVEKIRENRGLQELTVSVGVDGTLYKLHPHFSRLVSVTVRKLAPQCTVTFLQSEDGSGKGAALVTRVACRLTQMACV
The test is described as follows: Time dependent inhibition of Hexokinase type III activity after 6 h, at 22 degrees celsius, at 5 mM.

Test [4] in a line: Compound was tested for substrate constants with yeast hexokinase. Maximal velocity Vmax was reported. Summed up: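 Hexokinase KM and Vmax taken from linear double-reciprocal plots of initial velocity vs. nucleotide level. Assays at 22 °C, coupled to glucose-6-phosphate dehydrogenase (A340), in 0.05 M Tris-HCl pH 7.6 with 6.6 mM MgCl2, 10 mM glucose and 0.93 mM NADP. Yeast HK was isoelectric-focused. Rat HK I and III came from liver, HK II from muscle (male Sprague-Dawley).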

Test [5] is described as follows: Substrate concentration for half maximal velocity was reported for rat hexokinase II. In outline:
as §1

The next test has as its system Saccharomyces cerevisiae. The test can be described thus: Compound was tested for time dependent inhibition of hexokinase activity after 6 hr, at 0 degrees celsius, with 10 mM ATP derivative in yeast hexokinase.
Test [6] addresses T2, Hexokinase-2 (Rattus norvegicus) (UniProt P27881).
T2 sequence (whole entry): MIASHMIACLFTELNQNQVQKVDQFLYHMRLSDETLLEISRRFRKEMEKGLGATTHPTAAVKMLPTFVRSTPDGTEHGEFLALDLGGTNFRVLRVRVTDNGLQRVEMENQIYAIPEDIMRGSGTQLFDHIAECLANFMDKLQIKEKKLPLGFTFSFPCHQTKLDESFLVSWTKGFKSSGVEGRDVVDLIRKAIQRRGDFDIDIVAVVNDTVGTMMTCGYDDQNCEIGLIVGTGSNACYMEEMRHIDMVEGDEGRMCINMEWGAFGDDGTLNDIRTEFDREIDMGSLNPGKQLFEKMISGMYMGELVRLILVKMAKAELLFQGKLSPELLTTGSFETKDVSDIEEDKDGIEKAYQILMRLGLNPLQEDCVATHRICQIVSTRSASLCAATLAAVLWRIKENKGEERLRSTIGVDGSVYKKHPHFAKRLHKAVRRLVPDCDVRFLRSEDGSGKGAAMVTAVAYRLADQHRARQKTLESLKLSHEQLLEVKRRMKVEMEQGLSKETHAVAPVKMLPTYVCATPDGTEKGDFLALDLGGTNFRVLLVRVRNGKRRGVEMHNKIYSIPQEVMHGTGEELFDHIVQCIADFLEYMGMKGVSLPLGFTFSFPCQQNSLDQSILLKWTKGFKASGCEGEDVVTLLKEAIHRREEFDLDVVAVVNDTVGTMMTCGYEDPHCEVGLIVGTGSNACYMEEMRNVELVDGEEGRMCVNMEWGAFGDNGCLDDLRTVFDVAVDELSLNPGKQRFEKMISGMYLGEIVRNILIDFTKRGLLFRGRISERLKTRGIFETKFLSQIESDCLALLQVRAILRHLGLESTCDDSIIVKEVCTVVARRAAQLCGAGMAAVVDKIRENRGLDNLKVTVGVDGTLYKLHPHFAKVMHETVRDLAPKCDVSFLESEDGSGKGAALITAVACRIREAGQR
The test can be described thus: Substrate activity against Rat hexokinase II as 1:1 Mg complex at 5.0 mM. In outline: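 Hexokinase activity read at 22 °C as A340 change, coupled to glucose-6-phosphate dehydrogenase, in 0.05 M Tris-HCl pH 7.6 with 6.6 mM MgCl2, 10 mM α-D-glucose and 0.93 mM NADP. Donor was 5.0 mM MgATP derivative (1:1 Mg complex) in place of ATP. Yeast HK was isoelectric-focused. Rat HK I and III came from electrofocused liver extract, HK II from dialysed muscle extract.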

A short description of test [7]: Substrate concentration for half maximal velocity was reported for rat hexokinase III. Summed up:
as §1

A word on the Km: it is the substrate concentration at which the rate is half of its maximum. By inhibition is commonly meant the percentage by which the read-out fell short of the control. Higher therefore signals a response far below the control.

As to `Nc1ncnc2c1ncn2[C@@H]1O[C@H](COP(=O)(O)OP(=O)(O)OP(=O)(O)O)[C@@H](O)[C@H]1O`, the Vmax in test [1] and in test [4] was 100% each time. Also, the Km in test [2] was found to be 130 µM; in test [5], 710 µM; in test [7] it was 910 µM. In addition, the inhibition (in test [3]; in the test on Saccharomyces cerevisiae) was 0% throughout. The compound also registered a Relative velocity in test [6] of 1.
